PMC6314479 (Nature chemical biology, 2017)

Experiments:
USP10 [1] = molecular target: USP10 (Homo sapiens, UniProt Q14694); experiment: MALDI-TOF DUB assay with diubiquitin as substrate, dose response; assay type: biochemical; details: read-out: USP10 IC50
Outline: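 Human USP10 was freshly diluted in 40mM Tris–HCl pH 7.6, 5mM DTT, 0.005% BSA and pre-incubated with test compound for 30 min at room temperature. Di-ubiquitin topoisomers (K63, K48, K11, M1) at 1.5 μM were added, incubated 30 min at room temperature, then stopped with TFA at 2% (v/v) final. Cleavage was read by MALDI-TOF.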

[2] = tested on: Ba/F3-FLT3-ITD and Ba/F3-FLT3-D835Y cells; experiment: Proliferation of mutant FLT3-positive Ba/F3 cells; assay type: cell-based, murine
wt FLT3 = experiment: FLT3 protein levels in Ba/F3-wtFLT3 cells; assay type: cell-based, murine
FLT3-ITD = experiment: FLT3 degradation in FLT3-ITD positive AML lines; assay type: cell-based, human; details: MOLM13-luc+ and MOLM14, 20 μM
Beclin-1 = Beclin-1 and FLT3 protein levels; assay type: cell-based
USP10 [3] = experiment: Competitive activity-based protein profiling with HA-Ub-VS in cells; assay type: cell-based; details: lysates from live treated cells (Ba/F3-FLT3-ITD, MOLM14)
[4] = tested on: FLT3-ITD positive primary AML patient cells and primagraft cells; experiment: Ex vivo treatment of AML patient samples and primagrafts; assay type: cell-based, human; details: 21 hours, 20 μM
[5] = tested on: FLT3-ITD+, D835Y+ AML primagraft; experiment: AML primagraft study in NSG mice; assay type: in vivo
Outline: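 Primagraft mice got the test compound at 15 mg/kg IP once daily (n=3) or vehicle (n=3). Dosing began once disease was detectable by flow cytometry and ran for 21 days. Body weight was followed to judge tolerability.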

[6] = tested on: Ba/F3-FLT3-ITD-luc+ cells; experiment: Non-invasive in vivo bioluminescence model of leukemia
[7] = 50 mg/kg twice daily IP, 4 days, pilot study

USP10 (Homo sapiens, UniProt Q14694), sequence (Q14694 whole entry): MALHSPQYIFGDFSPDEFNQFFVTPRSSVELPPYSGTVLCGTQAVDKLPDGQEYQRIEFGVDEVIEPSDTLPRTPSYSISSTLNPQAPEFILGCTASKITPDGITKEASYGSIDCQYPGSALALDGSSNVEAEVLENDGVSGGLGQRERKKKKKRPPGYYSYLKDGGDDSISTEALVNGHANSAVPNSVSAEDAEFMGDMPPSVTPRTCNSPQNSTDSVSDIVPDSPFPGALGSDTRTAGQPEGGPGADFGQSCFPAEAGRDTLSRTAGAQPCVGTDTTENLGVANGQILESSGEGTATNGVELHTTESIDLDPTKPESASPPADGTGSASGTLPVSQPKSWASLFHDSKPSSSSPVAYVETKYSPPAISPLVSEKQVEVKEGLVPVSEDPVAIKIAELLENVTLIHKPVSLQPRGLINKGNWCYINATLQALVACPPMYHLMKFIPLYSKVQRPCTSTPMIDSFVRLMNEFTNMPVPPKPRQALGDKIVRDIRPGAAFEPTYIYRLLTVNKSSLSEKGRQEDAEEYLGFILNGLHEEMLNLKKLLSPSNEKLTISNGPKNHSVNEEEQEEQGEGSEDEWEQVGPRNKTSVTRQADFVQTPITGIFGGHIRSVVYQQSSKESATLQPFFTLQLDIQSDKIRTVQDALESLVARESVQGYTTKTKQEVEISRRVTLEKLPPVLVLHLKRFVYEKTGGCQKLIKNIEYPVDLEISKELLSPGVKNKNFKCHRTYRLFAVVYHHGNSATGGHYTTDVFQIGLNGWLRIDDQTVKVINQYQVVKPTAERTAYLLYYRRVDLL

Row | Molecule | IC50 (USP10 [1]) | EC50 for inhibition of proliferation [2] | FLT3 protein levels (wt FLT3) | FLT3 degradation (FLT3-ITD) | protein levels of Beclin-1 and FLT3 (Beclin-1; 20 μM, Ba/F3-FLT3-ITD and MOLM14 cells) | inhibitor concentration blocking USP10 labeling by HA-Ub-VS (USP10 [3]) | FLT3 levels via immunoblotting [4] | protein levels of Beclin-1 (Beclin-1; 10 μM, MOLM14 cells) | FLT3 signal in mouse bone marrow lysates (immunoblot) ([5]; 15 mg/kg IP 1X daily, 21 days) | tolerability ([5]; 15mg/kg, 21 day treatment) | average weight loss ([5]; 15mg/kg, 21 days, same for vehicle-treated) | leukemia burden compared to vehicle (in vivo bioluminescence) ([6]; 50 mg/kg IP twice daily or oral gavage once daily, 4–6 days of treatment) | lower percentage of FLT3 expression in bone marrow vs vehicle (flow cytometry) [6, 7] | reduction in luciferase-positive signal in bone marrow vs vehicle [6, 7] | difference in weight vs vehicle-treated mice ([6]; treated for up to 11 days)
1 | HBX19818 | 14 µM | single digit micromolar range | unchanged | strongly induced FLT3 degradation | strongly decreased | low micromolar range | strong reduction in FLT3 |  |  |  |  |  |  |  | 
2 | CC(=O)c1cc([N+](=O)[O-])c(Sc2ccc(F)cc2F)s1 [P22077] | 6 µM |  | unchanged | strongly induced FLT3 degradation |  |  | strong reduction in FLT3 | strongly decreased | undetectable | generally well tolerated | 2 to 3 g | statistically significant decrease | approximately 2 fold | approximately 2 fold | no significant difference
